Key:
[1] = biological target: T1, Adenosine receptor A2a (Rattus norvegicus, UniProt P30543); experiment: Displacement of [3H]NECA from adenosine A2A receptor in rat striatal membranes by radioligand competition assay; format: cell membranes, Striatum, Membrane
[2] = biological target: T2, Adenosine receptor A1 (Rattus norvegicus) (UniProt P25099); experiment: Displacement of [3H]DPCPX from adenosine A1 receptor in rat brain membranes at 100 uM by radioligand competition assay relative to control; format: cell membranes
T2 sequence (whole entry): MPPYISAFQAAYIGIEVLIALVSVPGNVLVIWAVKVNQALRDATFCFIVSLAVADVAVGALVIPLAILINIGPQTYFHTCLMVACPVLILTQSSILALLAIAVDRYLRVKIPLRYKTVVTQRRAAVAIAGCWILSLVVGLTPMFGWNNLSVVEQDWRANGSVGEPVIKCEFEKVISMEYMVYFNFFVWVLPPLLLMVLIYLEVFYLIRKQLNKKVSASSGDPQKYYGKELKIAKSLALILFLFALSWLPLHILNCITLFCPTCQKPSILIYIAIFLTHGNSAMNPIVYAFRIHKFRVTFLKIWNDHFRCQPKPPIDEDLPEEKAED
Procedure, shortened: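 Percentage displacement of radioligand recorded at the maximum tested concentration, 100 μM. Nonspecific binding defined with 100 μM CPA.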

[3] = biological target: T3, Adenosine receptor A1 (Rattus norvegicus, UniProt P25099); experiment: Displacement of [3H]DPCPX from adenosine A1 receptor in rat brain membranes by radioligand competition assay; format: cell membranes
T3 sequence (P25099 whole entry): T2 sequence (whole entry)

[4] = biological target: Adenosine receptor A2a (Rattus norvegicus) (UniProt P30543); experiment: Displacement of [3H]NECA from adenosine A2A receptor in rat striatal membranes at 100 uM by radioligand competition assay relative to control; format: cell membranes; conditions: Striatum, Membrane
Sequence of Adenosine receptor A2a (Rattus norvegicus) (P30543 whole entry): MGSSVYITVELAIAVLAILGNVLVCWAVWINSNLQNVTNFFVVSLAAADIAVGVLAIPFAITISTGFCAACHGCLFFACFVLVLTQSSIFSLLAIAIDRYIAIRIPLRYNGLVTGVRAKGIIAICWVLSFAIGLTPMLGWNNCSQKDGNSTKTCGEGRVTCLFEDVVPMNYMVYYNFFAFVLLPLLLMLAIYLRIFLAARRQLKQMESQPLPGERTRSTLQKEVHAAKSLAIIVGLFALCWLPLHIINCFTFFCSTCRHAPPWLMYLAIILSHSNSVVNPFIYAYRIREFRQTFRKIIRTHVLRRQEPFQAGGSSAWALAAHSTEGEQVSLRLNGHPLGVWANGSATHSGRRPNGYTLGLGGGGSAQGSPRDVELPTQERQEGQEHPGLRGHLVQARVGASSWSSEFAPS
Procedure, shortened: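 Rat striatal membranes, [3H]NECA at 4 nM (Kd = 15.3 nM) with CPA added to minimise A1 binding. Percentage radioligand displacement recorded at the highest tested concentration, 100 μM. Nonspecific binding defined with 100 μM CPA.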

[5] = biological target: T3, Adenosine receptor A1; experiment: Displacement of [3H]DPCPX from adenosine A1 receptor in rat brain membranes in presence of GTP by radioligand competition assay; format: cell membranes
[6] = biological target: T2, Adenosine receptor A1 (Rattus norvegicus); experiment: Selectivity index, ratio of Ki for adenosine A1 receptor in rat brain membranes in presence of GTP to Ki for adenosine A1 receptor in rat brain membranes in absence of GTP; format: cell membranes
Procedure, shortened: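 Both determined by [3H]DPCPX (0.1 nM) competition in rat whole brain membranes, nonspecific binding by 10 μM unlabelled DPCPX. A shift of about 1 is taken as antagonism.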

[7] = species on record: Rattus norvegicus; experiment: Selectivity index, ratio of Ki for adenosine A1 receptor in rat brain membranes to Ki for adenosine A2A receptor in rat striatal membranes; format: cell membranes
Procedure, shortened: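 Selectivity index calculated as the ratio A1 Ki / A2A Ki. […] A2A Ki measured by [3H]NECA (4 nM, with CPA) competition in rat striatal membranes. Ki values are triplicate means.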

[8] = biological target: T1, Adenosine receptor A2a; experiment: Antagonist activity at rat adenosine A2A receptor
Procedure, shortened: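 Competition binding at A2A in rat striatal membranes with [3H]NECA (4 nM; Kd = 15.3 nM), with CPA present to limit [3H]NECA binding to A1. Nonspecific binding defined with 100 μM CPA (final). Ki derived from IC50 of sigmoidal dose-response curves of specific binding vs log concentration. Triplicate incubations, mean ± SEM.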

[9] = biological target: T3, Adenosine receptor A1; experiment: Antagonist activity at rat adenosine A1 receptor

T1 sequence (P30543 whole entry): as above

| Ki [1] | inhibition [2] | Ki [3] | inhibition [4] | Ki [5] | Ratio Ki [6] | Ratio Ki [7] | Ki [8] | Ki [9] | Compound |
| --- | --- | --- | --- | --- | --- | --- | --- | --- | --- |
| > 100 µM | 78% | > 100 µM | 72% |  |  |  |  |  | COc1cccc2c1CCC2=O |
| 1.07 µM | 70% | > 100 µM |  |  |  |  |  |  | O=C1/C(=C/c2ccc(O)c(O)c2)Cc2cc3c(cc21)OCO3 |
| > 100 µM | 31% | > 100 µM | 65% |  |  |  |  |  | COc1cccc2c1C/C(=C\c1ccc(O)cc1)C2=O |
| 0.903 µM |  | 0.435 µM |  | 0.339 µM | 0.9 | 0.5 |  |  | O=C1/C(=C/c2ccc(O)c(O)c2)Cc2c(O)cccc21 |
| 0.163 µM |  |  |  |  |  |  |  |  | OC[C@H]1O[C@@H](n2cnc3c(NC4CCCC4)ncnc32)[C@H](O)[C@@H]1O [N6-CYCLOPENTYLADENOSINE] |
| 18 µM |  | 4.29 µM |  |  |  | 0.2 |  |  | COc1cc2c(cc1OC)C(=O)/C(=C/c1ccc(O)c(O)c1)C2 |
| 0.097 µM |  | 0.041 µM |  | 0.06 µM | 1.46 | 0.4 |  |  | COc1cccc2c1C/C(=C\c1cccc(O)c1)C2=O |
| > 100 µM | 64% | > 100 µM | 47% |  |  |  |  |  | COc1ccc2c(c1)C/C(=C\c1ccc(N(C)C)cc1)C2=O |
| > 100 µM |  | 1.65 µM | 62% |  |  |  |  |  | COc1cccc2c1C/C(=C\c1ccccc1)C2=O |
| > 100 µM | 42% | > 100 µM | 82% |  |  |  |  |  | COc1ccc2c(c1)C/C(=C\c1ccccc1)C2=O |
| 5.46 µM |  | 1.62 µM |  |  |  |  |  |  | O=C1/C(=C/c2cccc(O)c2)CCc2c(O)cccc21 |
| 0.078 µM |  | 0.042 µM |  |  |  | 0.5 |  |  | COc1cccc2c1C/C(=C\c1ccc(O)c(O)c1)C2=O |
|  |  |  |  |  |  |  | > 100 µM |  | O=C1/C(=C/c2ccc(O)cc2)Oc2cc(O)ccc21 |
| 6.32 µM |  | 3.28 µM |  |  |  | 0.5 |  |  | COc1ccc2c(c1)C/C(=C\c1ccc(O)c(O)c1)C2=O |
| > 100 µM | 51% | > 100 µM | 65% |  |  |  |  |  | CN(C)c1ccc(/C=C2\Cc3ccccc3C2=O)cc1 |
| > 100 µM | 46% | > 100 µM | 29% |  |  |  |  |  | COc1cc(OC)c(OC)cc1/C=C1\Cc2c(OC)cccc2C1=O |
|  |  |  |  |  |  |  | 9.35 µM | 3.47 µM | O=C1/C(=C/c2ccc(O)c(O)c2)Oc2c1ccc(O)c2O |
| > 100 µM | 52% | > 100 µM | 23% |  |  |  |  |  | COc1cccc2c1C/C(=C\c1ccc(N(C)C)cc1)C2=O |

— ChEMBL document CHEMBL4480374, “Methoxy substituted 2-benzylidene-1-indanone derivatives as A1 and/or A2A AR antagonists for the potential treatment of neurological conditions” (Medchemcomm, 2019)
